# Experiments:
# Canis familiaris [1] = experiment: Conduction time from Q wave to T wave of lead II electrocardiogram corrected for heart rate was tested in dogs at a dose of 0.3 mg/kg through intravenous administration. (baseline value- 352+/-7); type: functional, Canis lupus familiaris
# Canis familiaris [2] = experiment: Conduction time from Q wave to T wave of lead II electrocardiogram corrected for heart rate was tested in dogs at a dose of 1.0 mg/kg through intravenous administration. (baseline value- 352+/-7); type: functional, Canis lupus familiaris
# Canis familiaris [3] = experiment: Conduction time from Q wave to T wave of lead II electrocardiogram corrected for heart rate was tested in dogs at a dose of 3.0 mg/kg through intravenous administration. (baseline value- 352+/-7); type: functional, Canis lupus familiaris
# Canis familiaris [4] = experiment: Conduction time from the His bundle to the onset of ventricular depolarizations was tested in dogs at a dose of 0.1 mg/kg through intravenous administration. (baseline value- 17+/-1 ); type: functional, Canis lupus familiaris, Cardiac ventricle
# Canis familiaris [5] = experiment: Conduction time from the His bundle to the onset of ventricular depolarizations was tested in dogs at a dose of 0.3 mg/kg through intravenous administration. (baseline value- 17+/-1 ); type: functional, Canis lupus familiaris, Cardiac ventricle
# Canis familiaris [6] = experiment: Conduction time from the His bundle to the onset of ventricular depolarizations was tested in dogs at a dose of 1.0 mg/kg through intravenous administration. (baseline value- 17+/-1 ); type: functional, Canis lupus familiaris, Cardiac ventricle
# Canis familiaris [7] = experiment: Conduction time from the His bundle to the onset of ventricular depolarizations was tested in dogs at a dose of 3.0 mg/kg through intravenous administration. (baseline value- 17+/-1 ); type: functional, Canis lupus familiaris, Cardiac ventricle
# Canis familiaris [8] = experiment: Conduction time from the atrium to His bundle was tested in dogs at a dose of 0.1 mg/kg through intravenous administration. (baseline value- 73+/-3 ); type: functional, Canis lupus familiaris
# Canis familiaris [9] = experiment: Conduction time from the atrium to His bundle was tested in dogs at a dose of 0.3 mg/kg through intravenous administration. (baseline value- 73+/-3 ); type: functional, Canis lupus familiaris
# Canis familiaris [10] = experiment: Conduction time from the atrium to His bundle was tested in dogs at a dose of 1.0 mg/kg through intravenous administration. (baseline value- 73+/-3 ); type: functional, Canis lupus familiaris
# Canis familiaris [11] = experiment: Conduction time from the atrium to His bundle was tested in dogs at a dose of 3.0 mg/kg through intravenous administration. (baseline value 73+/-3 ); type: functional, Canis lupus familiaris
# Canis familiaris [12] = experiment: Conduction time for ventricular refractory period of the first premature stimulus was tested in dogs at a dose of 0.1 mg/kg through intravenous administration. (baseline value- 137+/-4); type: functional, Canis lupus familiaris, Cardiac ventricle
# Canis familiaris [13] = experiment: Conduction time for ventricular refractory period of the first premature stimulus was tested in dogs at a dose of 0.3 mg/kg through intravenous administration. (baseline value- 137+/-4); type: functional, Canis lupus familiaris, Cardiac ventricle
# Canis familiaris [14] = experiment: Conduction time for ventricular refractory period of the first premature stimulus was tested in dogs at a dose of 1.0 mg/kg through intravenous administration. (baseline value- 137+/-4); type: functional, Canis lupus familiaris, Cardiac ventricle
# Canis familiaris [15] = experiment: Conduction time for ventricular refractory period of the first premature stimulus was tested in dogs at a dose of 3.0 mg/kg through intravenous administration. (baseline value- 137+/-4); type: functional, Canis lupus familiaris, Cardiac ventricle
# Canis familiaris [16] = experiment: Conduction time for ventricular refractory period of the second premature stimulus was tested in dogs at a dose of 0.1 mg/kg through intravenous administration. (baseline value- 123+/-4); type: functional, Canis lupus familiaris, Cardiac ventricle
# Canis familiaris [17] = experiment: Conduction time for ventricular refractory period of the second premature stimulus was tested in dogs at a dose of 0.3 mg/kg through intravenous administration. (baseline value- 123+/-4); type: functional, Canis lupus familiaris, Cardiac ventricle
# Canis familiaris [18] = experiment: Conduction time for ventricular refractory period of the second premature stimulus was tested in dogs at a dose of 1.0 mg/kg through intravenous administration. (baseline value- 123+/-4); type: functional, Canis lupus familiaris, Cardiac ventricle
# Canis familiaris [19] = experiment: Conduction time for ventricular refractory period of the second premature stimulus was tested in dogs at a dose of 3.0 mg/kg through intravenous administration. (baseline value- 123+/-4); type: functional, Canis lupus familiaris, Cardiac ventricle
# Canis familiaris [20] = experiment: Conduction time from Q wave to T wave of lead II electrocardiogram corrected for heart rate was tested in dogs at a dose of 0.1 mg/kg through intravenous administration. (baseline value- 352+/-7); type: functional, Canis lupus familiaris
# Oryctolagus cuniculus [21] = species: Oryctolagus cuniculus; experiment: Tested for effective refractory period measured at a pacing rate of 1 Hz in vitro with rabbit heart tissue preparations.; type: functional
# Procedure, shortened: (§1)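 Isolated rabbit heart tissues, all from one heart, each its own baseline; 2 h equilibration, perfusate changed every 15 min, basal stimulation 2 Hz between measurements. Exposed to 10^-7, 10^-6 and 10^-5 M drug, 15 min each; values reported at 10^-5 M as percent change from baseline. Drug solutions prepared daily in glass-distilled water. Force and rate recorded on polygraph.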
# Oryctolagus cuniculus [22] = species: Oryctolagus cuniculus; experiment: Tested for effective refractory period measured at a pacing rate of 3 Hz in vitro with rabbit heart tissue preparations.; type: functional; set-up: unit: %; procedure, shortened: as §1
# Oryctolagus cuniculus [23] = species: Oryctolagus cuniculus; experiment: Tested for conduction time measured at a pacing rate of 3 Hz in vitro with rabbit heart tissue preparations.; type: functional; procedure, shortened: as §1
# Oryctolagus cuniculus [24] = species: Oryctolagus cuniculus; experiment: Tested for force of contraction measured in mg at a pacing rate of 2 Hz in vitro with rabbit heart tissue preparations.; type: functional; procedure, shortened: as §1
# Oryctolagus cuniculus [25] = species: Oryctolagus cuniculus; experiment: Tested for conduction time measured at a pacing rate of 1 Hz in vitro with rabbit heart tissue preparations.; type: functional; procedure, shortened: as §1
# Oryctolagus cuniculus [26] = species: Oryctolagus cuniculus; experiment: Tested for rate automaticity measured in beats per minute from unpaced right atria of rabbit heart.; type: functional; procedure, shortened: as §1
# Canis familiaris [27] = experiment: Compound was tested in vivo in dogs at a dose of 1.0 mg/kg through intravenous route and number of dogs in which ventricular fibrillation was induced was recorded.(Base line value-1)
# Canis familiaris [28] = experiment: Compound was tested in vivo in dogs at a dose of 3.0 mg/kg through intravenous route and number of dogs in which ventricular fibrillation was induced was recorded.(Base line value-1)
# Canis familiaris [29] = experiment: Compound was tested in vivo in dogs at a dose of 0.3 mg/kg through intravenous route and number of dogs in which ventricular fibrillation was induced was recorded.(Base line value-1)
# Canis familiaris [30] = experiment: Compound was tested in vivo in dogs at a dose of 0.1 mg/kg through intravenous route and number of dogs in which ventricular fibrillation was induced was recorded.(Base line value-1)
# Canis familiaris [31] = experiment: Compound was tested in vivo in dogs at a dose of 0.1 mg/kg through intravenous route and number of dogs in which ventricular arrhythmias were not indicible was recorded.(Base line value-2)
# Canis familiaris [32] = experiment: Compound was tested in vivo in dogs at a dose of 1.0 mg/kg through intravenous route and number of dogs in which ventricular arrhythmias were not indicible was recorded.(Base line value-2)
# Canis familiaris [33] = experiment: Compound was tested in vivo in dogs at a dose of 3.0 mg/kg through intravenous route and number of dogs in which ventricular arrhythmias were not indicible was recorded.(Base line value-2)
# Canis familiaris [34] = experiment: Compound was tested in vivo in dogs at a dose of 0.3 mg/kg through intravenous route and number of dogs in which ventricular arrhythmias were not indicible was recorded.(Base line value-2)
# Canis familiaris [35] = experiment: Compound was tested in vivo in dogs at a dose of 1.0 mg/kg through intravenous route and number of dogs in which sustained ventricular arrhythmias were induced was recorded.(Base line value-1)
# Canis familiaris [36] = experiment: Compound was tested in vivo in dogs at a dose of 0.1 mg/kg through intravenous route and number of dogs in which sustained ventricular arrhythmias were induced was recorded.(Base line value-1)
# Canis familiaris [37] = experiment: Compound was tested in vivo in dogs at a dose of 3.0 mg/kg through intravenous route and number of dogs in which sustained ventricular arrhythmias were induced was recorded.(Base line value-1)
# Canis familiaris [38] = experiment: Compound was tested in vivo in dogs at a dose of 0.3 mg/kg through intravenous route and number of dogs in which sustained ventricular arrhythmias were induced was recorded.(Base line value-1)
# Canis familiaris [39] = experiment: Compound was tested in vivo in dogs at a dose of 0.1 mg/kg through intravenous route and number of dogs in which nonsustained ventricular arrhythmias were induced was recorded.(Base line value-2)
# Canis familiaris [40] = experiment: Compound was tested in vivo in dogs at a dose of 3.0 mg/kg through intravenous route and number of dogs in which nonsustained ventricular arrhythmias were induced was recorded.(Base line value-2)
# Canis familiaris [41] = experiment: Compound was tested in vivo in dogs at a dose of 0.3 mg/kg through intravenous route and number of dogs in which nonsustained ventricular arrhythmias were induced was recorded.(Base line value-2)
# Canis familiaris [42] = experiment: Compound was tested in vivo in dogs at a dose of 1.0 mg/kg through intravenous route and number of dogs in which nonsustained ventricular arrhythmias were induced was recorded.(Base line value-2)
smiles,measurement,setting,value
CCCCN(CCCC)CCCC(O)c1ccc(NS(C)(=O)=O)cc1 (configuration not stated),Time,Canis familiaris [1],358 ms
same,Time,Canis familiaris [2],361 ms
same,Time,Canis familiaris [3],367 ms
same,Time,Canis familiaris [4],13 ms
same,Time,Canis familiaris [5],15 ms
same,Time,Canis familiaris [6],15 ms
same,Time,Canis familiaris [7],13 ms
same,Time,Canis familiaris [8],71 ms
same,Time,Canis familiaris [9],66 ms
same,Time,Canis familiaris [10],64 ms
same,Time,Canis familiaris [11],64 ms
same,Time,Canis familiaris [12],145 ms
same,Time,Canis familiaris [13],147 ms
same,Time,Canis familiaris [14],145 ms
same,Time,Canis familiaris [15],145 ms
same,Time,Canis familiaris [16],128 ms
same,Time,Canis familiaris [17],127 ms
same,Time,Canis familiaris [18],120 ms
same,Time,Canis familiaris [19],115 ms
same,Time,Canis familiaris [20],370 ms
same,ERP1,Oryctolagus cuniculus [21],9.5
same,ERP3,Oryctolagus cuniculus [22],10.4
same,CT3,Oryctolagus cuniculus [23],5.2
same,FOC,Oryctolagus cuniculus [24],0
same,CT1,Oryctolagus cuniculus [25],-8.5
same,Rate,Oryctolagus cuniculus [26],-20.3
same,number of animals,Canis familiaris [27],1 animals
same,number of animals,Canis familiaris [28],0 animals
same,number of animals,Canis familiaris [29],0 animals
same,number of animals,Canis familiaris [30],0 animals
same,number of animals,Canis familiaris [31],1 animals
same,number of animals,Canis familiaris [32],2 animals
same,number of animals,Canis familiaris [33],0 animals
same,number of animals,Canis familiaris [34],2 animals
same,number of animals,Canis familiaris [35],0 animals
same,number of animals,Canis familiaris [36],1 animals
same,number of animals,Canis familiaris [37],2 animals
same,number of animals,Canis familiaris [38],0 animals
same,number of animals,Canis familiaris [39],2 animals
same,number of animals,Canis familiaris [40],1 animals
same,number of animals,Canis familiaris [41],4 animals
same,number of animals,Canis familiaris [42],3 animals
